Measured values published in ChEMBL document CHEMBL1125643, “N-(5-fluorobenzothiazol-2-yl)-2-guanidinothiazole-4-carboxamide. A novel, systemically active antitumor agent effective against 3LL Lewis lung carcinoma” (J Med Chem, 1991).
Several values for one entry are separate records, joined by “and”; a condition that tells them apart may be missing. Identical values can stand only once.

Columns and labels:
[1] = Drug related lethality is percent animals in treated groups dying prior to first tumor related death in untreated groups measured in BDF1 mice after ip administration at 6.25 mg/kg dose; type: toxicity, organism-based; parameters: dose 6.25 mg/kg, route intraperitoneal; settings: BDF1, mus sp., in vivo, read-out: Lethality
Procedure, shortened: (§1)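 Female BDF1 mice (18–20 g) were implanted in the lateral tail vein with 6×10^5 log-phase 3LL cells in 0.20 mL RPMI 1640 and then randomized, seven per group. Drug was dissolved in DMSO (20% of final volume) and diluted with sterile saline to a fine suspension. Mice received 200 μL ip daily from day 2 to day 9 (8 treatments) and were monitored daily. Lethality counted deaths before the first tumor-related control death.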

[2] = Drug related lethality is percent animals in treated groups dying prior to first tumor related death in untreated groups measured in BDF1 mice after po administration at 400 mg/kg dose; type: toxicity, organism-based; parameters: dose 400 mg/kg, route oral; settings: BDF1, mus sp., in vivo, read-out: Lethality
Procedure, shortened: (§2)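 Female BDF1 mice (18–20 g) were implanted in the tail vein with 6×10^5 3LL cells in 0.20 mL RPMI 1640, seven per group. Drug was dissolved in DMSO (20% final) and diluted with saline to a fine suspension. Mice were dosed orally, 200 μL, from day 2 to day 9 (8 treatments). Lethality is the percentage of treated mice dying before the first tumor-related death among untreated controls.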

[3] = Drug related lethality is percent animals in treated groups dying prior to first tumor related death in untreated groups measured in BDF1 mice after po administration at 50 mg/kg dose; type: toxicity, organism-based; parameters: dose 50 mg/kg, route oral; settings: BDF1, mus sp., in vivo, read-out: Lethality; procedure, shortened: as §2
[4] = test system: Mus sp.; assay: In vivo activity measured against 3LL metastasis in BDF1 mice after ip administration at 100 mg/kg dose, dosing on days 2-8 after tumor challenge; type: functional; settings: route intraperitoneal
Procedure, shortened: (§3)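 Female BDF1 mice (18–20 g) given 6×10^5 log-phase 3LL cells iv via tail vein in 0.20 mL RPMI 1640, randomized, 7 per group. Drug freshly dissolved in DMSO (20% of final volume) and diluted with sterile saline to a fine suspension. Dosed 200 μL ip or po, 8 treatments from day 2. Survival monitored daily. %T/C = MST treated/MST control × 100, given as mean (s.e.) over repeat experiments.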

[5] = test system: Mus sp.; assay: In vivo activity measured against 3LL metastasis in BDF1 mice after ip administration at 12.5 mg/kg dose, dosing on days 2-8 after tumor challenge; type: functional; settings: route intraperitoneal; procedure, shortened: as §3
[6] = test system: Mus sp.; assay: In vivo activity measured against 3LL metastasis in BDF1 mice after ip administration at 200 mg/kg dose, dosing on days 2-8 after tumor challenge; type: functional; settings: route intraperitoneal; procedure, shortened: as §3
[7] = test system: Mus sp.; assay: In vivo activity measured against 3LL metastasis in BDF1 mice after ip administration at 25 mg/kg dose, dosing on days 2-8 after tumor challenge; type: functional; settings: route intraperitoneal; procedure, shortened: as §3
[8] = Drug related lethality is percent animals in treated groups dying prior to first tumor related death in untreated groups measured in BDF1 mice after ip administration at 400 mg/kg dose; type: toxicity, organism-based; parameters: dose 400 mg/kg, route intraperitoneal; settings: BDF1, mus sp., in vivo, read-out: Lethality; procedure, shortened: as §1
[9] = test system: Mus sp.; assay: In vivo activity measured against 3LL metastasis in BDF1 mice after ip administration at 50 mg/kg dose, dosing on days 2-8 after tumor challenge; type: functional; settings: route intraperitoneal; procedure, shortened: as §3
[10] = test system: Mus sp.; assay: In vivo activity measured against 3LL metastasis in BDF1 mice after ip administration at 6.25 mg/kg dose, dosing on days 2-8 after tumor challenge; type: functional; settings: route intraperitoneal; procedure, shortened: as §3
[11] = test system: Mus sp.; assay: In vivo activity measured against 3LL metastasis in BDF1 mice after po administration at 200 mg/kg dose, dosing on days 2-8 after tumor challenge; type: functional; procedure, shortened: as §3
[12] = test system: Mus sp.; assay: In vivo activity measured against 3LL metastasis in BDF1 mice after po administration at 25 mg/kg dose, dosing on days 2-8 after tumor challenge; type: functional; procedure, shortened: as §3
[13] = Drug related lethality is percent animals in treated groups dying prior to first tumor related death in untreated groups measured in BDF1 mice after po administration at 100 mg/kg dose; type: toxicity, organism-based; parameters: dose 100 mg/kg, route oral; settings: BDF1, mus sp., in vivo, read-out: Lethality; procedure, shortened: as §2
[14] = Drug related lethality is percent animals in treated groups dying prior to first tumor related death in untreated groups measured in BDF1 mice after po administration at 12.5 mg/kg dose; type: toxicity, organism-based; parameters: dose 12.5 mg/kg, route oral; settings: BDF1, mus sp., in vivo, read-out: Lethality; procedure, shortened: as §2
[15] = Drug related lethality is percent animals in treated groups dying prior to first tumor related death in untreated groups measured in BDF1 mice after po administration at 200 mg/kg dose; type: toxicity, organism-based; parameters: dose 200 mg/kg, route oral; settings: BDF1, mus sp., in vivo, read-out: Lethality; procedure, shortened: as §2
[16] = Drug related lethality is percent animals in treated groups dying prior to first tumor related death in untreated groups measured in BDF1 mice after po administration at 25 mg/kg dose; type: toxicity, organism-based; parameters: dose 25 mg/kg, route oral; settings: BDF1, mus sp., in vivo, read-out: Lethality; procedure, shortened: as §2
[17] = Drug related lethality is percent animals in treated groups dying prior to first tumor related death in untreated groups measured in BDF1 mice after ip administration at 100 mg/kg dose; type: toxicity, organism-based; parameters: dose 100 mg/kg, route intraperitoneal; settings: BDF1, mus sp., in vivo, read-out: Lethality; procedure, shortened: as §1
[18] = Drug related lethality is percent animals in treated groups dying prior to first tumor related death in untreated groups measured in BDF1 mice after ip administration at 12.5 mg/kg dose; type: toxicity, organism-based; parameters: dose 12.5 mg/kg, route intraperitoneal; settings: BDF1, mus sp., in vivo, read-out: Lethality; procedure, shortened: as §1
[19] = Drug related lethality is percent animals in treated groups dying prior to first tumor related death in untreated groups measured in BDF1 mice after ip administration at 200 mg/kg dose; type: toxicity, organism-based; parameters: dose 200 mg/kg, route intraperitoneal; settings: BDF1, mus sp., in vivo, read-out: Lethality; procedure, shortened: as §1
[20] = Drug related lethality is percent animals in treated groups dying prior to first tumor related death in untreated groups measured in BDF1 mice after ip administration at 25 mg/kg dose; type: toxicity, organism-based; parameters: dose 25 mg/kg, route intraperitoneal; settings: BDF1, mus sp., in vivo, read-out: Lethality; procedure, shortened: as §1
[21] = test system: Mus sp.; assay: In vivo activity measured against 3LL metastasis in BDF1 mice after po administration at 50 mg/kg dose, dosing on days 2-8 after tumor challenge; type: functional; procedure, shortened: as §3
[22] = test system: Mus sp.; assay: In vivo activity was measured against 3LL metastasis in BDF1 mice after po administration at 100 mg/kg dose, dosing on days 2-8 after tumor challenge; type: functional; procedure, shortened: as §3
[23] = Drug related lethality is percent animals in treated groups dying prior to first tumor related death in untreated groups measured in BDF1 mice after ip administration at 50 mg/kg dose; type: toxicity, organism-based; parameters: dose 50 mg/kg, route intraperitoneal; settings: BDF1, mus sp., in vivo, read-out: Lethality; procedure, shortened: as §1
[24] = Drug related lethality is percent animals in treated groups dying prior to first tumor related death in untreated groups measured in BDF1 mice after ip administration at 400 mg/kg dose days 3 after tumor challenge; settings: BDF1, mus sp., in vivo
[25] = Drug related lethality is percent animals in treated groups dying prior to first tumor related death in untreated groups measured in BDF1 mice after ip administration at 300 mg/kg dose days 3 after tumor challenge; settings: BDF1, mus sp., in vivo
[26] = Drug related lethality is percent animals in treated groups dying prior to first tumor related death in untreated groups measured in BDF1 mice after iv administration at 10 mg/kg dose 3 days after tumor challenge; type: toxicity, organism-based; parameters: dose 10 mg/kg, route intravenous; settings: BDF1, mus sp., in vivo, read-out: Lethality
[27] = Drug related lethality is percent animals in treated groups dying prior to first tumor related death in untreated groups measured in BDF1 mice after iv administration at 15 mg/kg dose 3 days after tumor challenge; type: toxicity, organism-based; parameters: dose 15 mg/kg, route intravenous; settings: BDF1, mus sp., in vivo, read-out: Lethality
[28] = Drug related lethality is percent animals in treated groups dying prior to first tumor related death in untreated groups measured in BDF1 mice after iv administration at 18 mg/kg dose 3 days after tumor challenge; type: toxicity, organism-based; parameters: dose 18 mg/kg, route intravenous; settings: BDF1, mus sp., in vivo, read-out: Lethality
[29] = Drug related lethality is percent animals in treated groups dying prior to first tumor related death in untreated groups measured in BDF1 mice after iv administration at 2.5 mg/kg dose 3 days after tumor challenge; type: toxicity, organism-based; parameters: dose 2.5 mg/kg, route intravenous; settings: BDF1, mus sp., in vivo, read-out: Lethality
[30] = test system: Mus sp.; assay: In vivo activity against 3LL metastasis in BDF1 mice after iv administration at 10 mg/kg dose, dosing on days 3 after tumor challenge; type: functional
[31] = test system: Mus sp.; assay: In vivo activity against 3LL metastasis in BDF1 mice after iv administration at 18 mg/kg dose, dosing on days 3 after tumor challenge; type: functional
[32] = Drug related lethality is percent animals in treated groups dying prior to first tumor related death in untreated groups measured in BDF1 mice after iv administration at 20 mg/kg dose 3 days after tumor challenge; type: toxicity, organism-based; parameters: dose 20 mg/kg, route intravenous; settings: BDF1, mus sp., in vivo, read-out: Lethality
[33] = Drug related lethality is percent animals in treated groups dying prior to first tumor related death in untreated groups measured in BDF1 mice after iv administration at 25 mg/kg dose 3 days after tumor challenge; type: toxicity, organism-based; parameters: dose 25 mg/kg, route intravenous; settings: BDF1, mus sp., in vivo, read-out: Lethality
[34] = Drug related lethality is percent animals in treated groups dying prior to first tumor related death in untreated groups measured in BDF1 mice after iv administration at 30 mg/kg dose 3 days after tumor challenge; type: toxicity, organism-based; parameters: dose 30 mg/kg, route intravenous; settings: BDF1, mus sp., in vivo, read-out: Lethality
[35] = Drug related lethality is percent animals in treated groups dying prior to first tumor related death in untreated groups measured in BDF1 mice after iv administration at 5 mg/kg dose 3 days after tumor challenge; type: toxicity, organism-based; parameters: dose 5 mg/kg, route intravenous; settings: BDF1, mus sp., in vivo, read-out: Lethality
[36] = test system: Mus sp.; assay: In vivo activity measured against 3LL metastasis in BDF1 mice after iv administration at 15 mg/kg dose, dosing on days 3 after tumor challenge; type: functional
[37] = test system: Mus sp.; assay: In vivo activity measured against 3LL metastasis in BDF1 mice after iv administration at 2.5 mg/kg dose, dosing on days 3 after tumor challenge; type: functional
[38] = test system: Mus sp.; assay: In vivo activity measured against 3LL metastasis in BDF1 mice after iv administration at 20 mg/kg dose, dosing on days 3 after tumor challenge; type: functional
[39] = test system: Mus sp.; assay: In vivo activity measured against 3LL metastasis in BDF1 mice after iv administration at 25 mg/kg dose, dosing on days 3 after tumor challenge; type: functional
[40] = test system: Mus sp.; assay: In vivo activity measured against 3LL metastasis in BDF1 mice after iv administration at 5 mg/kg dose, dosing on days 3 after tumor challenge; type: functional

## N=C(N)Nc1nc(C(=O)Nc2nc3cc(F)ccc3s2)cs1
[1]
  mortality: 0%
[2]
  mortality: 45.7%
[3]
  mortality: 2%
[4]
  T/C: 160.7%
[5]
  T/C: 149.3%
[6]
  T/C: 179.7%
[7]
  T/C: 153.8%
[8]
  mortality: 42.9%
[9]
  T/C: 153%
[10]
  T/C: 112.7%
[11]
  T/C: 119% and 150.3%
[12]
  T/C: 127%
[13]
  mortality: 5.7%
[14]
  mortality: 0%
[15]
  mortality: 22.7%
[16]
  mortality: 1.78%
[17]
  mortality: 0%
[18]
  mortality: 0%
[19]
  mortality: 14.3%
[20]
  mortality: 0%
[21]
  T/C: 140.4%
[22]
  T/C: 157.7%
[23]
  mortality: 0.43%

## O=P1(N(CCCl)CCCl)NCCCO1 (stereo not given) [CYCLOPHOSPHAMIDE ANHYDROUS]
[24]
  mortality: 14%
[25]
  mortality: 0%

## COc1cccc2c1C(=O)c1c(O)c3c(c(O)c1C2=O)C[C@@](O)(C(=O)CO)C[C@@H]3O[C@H]1C[C@H](N)[C@H](O)[C@H](C)O1 [DOXORUBICIN]
[26]
  mortality at 72 h: 0%
[27]
  mortality at 72 h: 21%
[28]
  mortality at 72 h: 0%
[29]
  mortality at 72 h: 0%
[30]
  T/C: 137%
[31]
  T/C: 191%
[32]
  mortality at 72 h: 15%
[33]
  mortality at 72 h: 72%
[34]
  mortality at 72 h: 100%
[35]
  mortality at 72 h: 0%
[36]
  T/C: 215%
[37]
  T/C: 120%
[38]
  T/C: 189%
[39]
  T/C: 197%
[40]
  T/C: 115%
